Rows were chosen to be rich in hits. Some 2.3% of all compounds tested hit in one or more screens of this group.
TRPC6 activator: mouse TRPC6 channel activators, primary screen, cell-based, HEK293, membrane potential dye | Short transient receptor potential channel 6 (Mus musculus), Q61143 | HEK293-TRPC6 membrane potential dye fluorescence; active compounds read high | B-score at 10 µM | 310,000 tested, 0.13% active;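 active = B-score of the integrated fluorescence ratio above library mean plus 3 SD, and starting fluorescence ratio within library mean plus 5 SD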;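 note: higher score means more depolarization so channel activation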
TRPC4 agonist: activators of mouse TRPC4 channel, primary screen, Fluo4 calcium, HEK293 TRPC4beta/mu-opioid cells. 310,000 tested, 0.49% active. B-score at 10 µM. AID 2237, 2010. Fluo4 calcium fluorescence; active compounds read high;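 active = B-score above 5 SD of library B-scores, and initial fluorescence ratio not above library mean plus 5 SD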;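 note: positive B-score marks a calcium rise read as TRPC4 activation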
Target sequence (Q9QUQ5 whole entry, looked up): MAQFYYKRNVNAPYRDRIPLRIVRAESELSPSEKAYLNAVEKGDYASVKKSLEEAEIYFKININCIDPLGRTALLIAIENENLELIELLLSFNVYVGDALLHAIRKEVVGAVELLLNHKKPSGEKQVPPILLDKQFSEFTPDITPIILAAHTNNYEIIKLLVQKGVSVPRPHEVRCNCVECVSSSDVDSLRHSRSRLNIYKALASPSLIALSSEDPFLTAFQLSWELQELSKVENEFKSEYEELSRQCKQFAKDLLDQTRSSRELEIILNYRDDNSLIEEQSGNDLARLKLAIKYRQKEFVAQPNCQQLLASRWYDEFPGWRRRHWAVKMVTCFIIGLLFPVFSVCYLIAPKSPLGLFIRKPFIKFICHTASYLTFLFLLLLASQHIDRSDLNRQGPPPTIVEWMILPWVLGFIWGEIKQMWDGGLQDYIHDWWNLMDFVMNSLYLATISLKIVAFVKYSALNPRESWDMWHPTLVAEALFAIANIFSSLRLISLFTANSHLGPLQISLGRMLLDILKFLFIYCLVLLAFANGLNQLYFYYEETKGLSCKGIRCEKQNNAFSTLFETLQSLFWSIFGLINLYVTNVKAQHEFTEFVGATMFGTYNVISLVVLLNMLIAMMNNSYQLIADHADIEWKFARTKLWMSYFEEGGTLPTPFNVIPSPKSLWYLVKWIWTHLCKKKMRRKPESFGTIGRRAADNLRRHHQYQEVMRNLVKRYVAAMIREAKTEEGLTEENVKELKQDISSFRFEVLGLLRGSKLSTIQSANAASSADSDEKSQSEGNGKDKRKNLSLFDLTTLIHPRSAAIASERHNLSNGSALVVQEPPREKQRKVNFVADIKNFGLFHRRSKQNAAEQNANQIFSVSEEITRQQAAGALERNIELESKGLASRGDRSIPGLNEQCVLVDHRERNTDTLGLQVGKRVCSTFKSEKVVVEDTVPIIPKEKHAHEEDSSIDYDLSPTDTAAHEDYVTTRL
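System: HEK293 cells stably co-expressing mouse TRPC4beta and mu-opioid receptor; Schedule: Fluo4 dye loading 45 min at room temperature, 110 s recording; Detection: Fluo4 fluorescence, kinetic; Evaluation: B-scored integrated calcium fluorescence ratio; Controls: buffer (low) and maximal DAMGO (high).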
TRPC6 inh: mouse TRPC6 channel inhibitors, primary screen, cell-based, HEK293, membrane potential dye. Short transient receptor potential channel 6 (Mus musculus), Q61143. ACh-evoked depolarization; active compounds read low. B-score at 10 µM. 310,000 tested, 1.1% active;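 active = B-score under library mean minus 3 SD, initial fluorescence not abnormally high, positive integrated signal ratio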;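 note: B-score derived from integrated fluorescence ratio over the kinetic read; more negative B-score means stronger inhibition of depolarization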
TRPC4 inh: inhibitors of mouse TRPC4 channel, primary screen, Fluo4 calcium, HEK293 TRPC4beta/mu-opioid cells | DAMGO-evoked Fluo4 calcium flux; active compounds read low | B-score at 10 µM | 300,000 tested, 0.39% active | AID 2247, 2010;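 active = B-score over 3 SD under the library average, no early fluorescence shift, positive overall ratio signal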
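System: stable TRPC4beta/mu-opioid receptor HEK293 cells; Dosing: single-point compound dosing; Measured by: Fluo4 Ca2+ flux fluorescence; Read-out basis: per-well B score of integrated baseline-normalized Fluo4 ratio.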
TRPC4 potent: positive allosteric modulators of TRPC4, primary screen, cell-based, mouse TRPC4beta, HEK293 mu-opioid, Fluo-4 calcium; Short transient receptor potential channel 4 (Mus musculus), Q9QUQ5; DAMGO EC20, Fluo-4 Ca2+ flux; active compounds read high; B-score at 10 µM; 310,000 tested, 0.42% active; AID 2227, 2009;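 active = B-score of calcium response area above 5 SD of library B-scores, with initial fluorescence ratio within 5 SD of library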;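 note: B-score of integrated fluorescence ratio over time as area under calcium response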
TRPC4 spec 2: mouse TRPC4 off-target activity of TRPC6 inhibitors, second screen. shares compounds with TRPC6 inh. HEK293 TRPC4/MOR, membrane potential dye fluorescence; channel activated by saturating DAMGO dose. inhibition, % at 10 µM. 920 tested, 42% active. AID 2776;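 active = compounds whose fluorescence signal differed from control wells by over 3 SD, either direction, in both duplicate plates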
TRPC4 spec: mouse TRPC4 modulation by TRPC6 hits, confirmation, selectivity assay for TRPC6 inhibitor project, cell-based, HEK293 TRPC4/mu-opioid, membrane potential dye | shares compounds with TRPC6 inh | activity change, negative = inhibition, % at 10 µM | membrane potential fluorescence | 920 tested, 61% active;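 active = rise or fall in signal beyond 3 SD of buffer-only wells in both replicate plates, either sign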;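 note: integrated kinetic ratio of fluorescence range over baseline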
HEK293 MPD ctr 2-1: nonspecific membrane potential effects, parental HEK293, confirmation, counter-screen for TRPC6 inhibitor project, cell-based, second counter screen; shares compounds with TRPC6 inh; parental HEK293 membrane potential dye fluorescence; maximal acetylcholine challenge after compound addition; signal change vs control, % at 10 µM; 920 tested, 31% active;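 active = membrane potential signal moving either way by over 3 SD of the maximum-effect control, in both duplicate plates, meaning non-specific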
HEK293 MPD ctr-1: membrane potential modulation in parental HEK293, confirmation, counter-screen for TRPC6 inhibitor project, cell-based; shares compounds with TRPC6 inh; parental HEK293 membrane potential dye fluorescence; membrane potential signal change, % at 10 µM; 920 tested, 60% active; AID 2780, 2010;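 active = membrane potential signal shifting up or down by more than 3 SD of buffer-only wells, on both duplicate plates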
HEK293 MPD ctr-2: parental HEK293 membrane potential modulation, confirmation, counter-screen for TRPC6 modulator project, cell-based; shares compounds with TRPC6 inh; membrane potential dye fluorescence; membrane potential signal change, % at 10 µM; 2,400 tested, 51% active; AID 488924, 2010;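 active = membrane potential signal moves up or down beyond 5 SD from buffer-only wells, on both duplicate plates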
HEK293 MPD ctr 2-2: second check of TRPC6 modulator effects in parental HEK293 cells. 2,400 tested, 14% active. inhibition, % at 10 µM. shares compounds with TRPC6 inh. membrane potential dye fluorescence; after compound, maximal acetylcholine stimulation;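 active = membrane potential signal drops by more than 5 SD from the mean control signal, in both duplicate plates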;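 note: plate controls were acetylcholine ECmax control wells for no effect and buffer only wells for full effect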
TRPC4/MOR mod: TRPC4 modulation by TRPC6 hit compounds, confirmation, selectivity assay for TRPC6 modulator project, cell-based, HEK293 TRPC4/mu-opioid, membrane potential dye, mouse. shares compounds with TRPC6 inh. membrane potential fluorescence. percent change from control (negative = decrease, positive = increase), % at 10 µM. 2,400 tested, 69% active;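 active = membrane potential signal moved up or down beyond 5 SD of buffer control wells, in both duplicate plates, actives on both sides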;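 note: plate controls were assay buffer wells for no effect and DAMGO maximal-effect wells for full effect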
TRPC4/MOR inh 2: second check of whether TRPC6 modulators also affect mouse TRPC4 | shares compounds with TRPC6 inh | HEK293 TRPC4/mu-opioid, membrane potential dye fluorescence; stimulated with maximal-effect DAMGO | inhibition, % at 10 µM | 2,400 tested, 55% active | AID 488928;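 active = drop in membrane potential signal beyond 5 SD of the control wells in both duplicate plates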;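 note: TRPC4 counter screen for TRPC6 hits run under conditions tuned for TRPC6 not TRPC4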
TRPC6 inh conf: mouse TRPC6 channel inhibitors, confirmation, HEK293 cells, membrane potential dye, duplicate; shares compounds with TRPC6 inh; ACh-evoked depolarization; inhibition, % at 10 µM; 3,300 tested, 43% active; AID 488960, 2010;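 active = fluorescence ratio falls more than 5 SD below the full-stimulation control mean, in both duplicate runs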;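 note: integrated fluorescence ratio of peak minus minimum over baseline after agonist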
TRPC6 act confirm: mouse TRPC6 channel activators, confirmation, HEK293 cells, membrane potential dye, duplicate. 2,800 tested, 11% active. activation, % at 10 µM. HEK293-TRPC6 membrane potential dye fluorescence, FDSS. AID 488961, 2010. shares compounds with TRPC6 inh;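 active = ratio signal rise beyond 5 SD above unstimulated control wells' mean, seen in both duplicate runs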;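 note: plate controls were buffer EC0 wells for no effect and acetylcholine ECmax response for full effect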
An asterisk follows results filed as active; i = inactive; x = no result given.

SMILES	TRPC6 activator	TRPC4 agonist	TRPC6 inh	TRPC4 inh	TRPC4 potent	HEK293 MPD ctr-2	HEK293 MPD ctr 2-2	TRPC4/MOR mod	TRPC4/MOR inh 2	TRPC6 inh conf	TRPC6 act confirm	others
COc1cccc(NC(=O)C(NC2CCCC2)c2ccccc2)c1 (stereo unspecified)	i	i	-9.6*	i	i	x	x	x	x	i	x	TRPC4 spec 2=i;TRPC4 spec=12%*;HEK293 MPD ctr 2-1=245%*;HEK293 MPD ctr-1=9.7%*
COc1cc(/C=C2\C(C)=C(C#N)c3nc(N)c(C#N)c(C)c32)ccc1OCC(=O)O	i	i	i	i	i	x	x	x	x	x	x
CCOC(=O)c1cnc2ccc(OC)cc2c1NCc1ccccc1	i	i	i	i	i	x	x	x	x	x	x
Cc1ccc(Cn2c(=O)cc(C(=O)O)c3ccccc32)cc1	i	i	i	i	i	x	x	x	x	x	x
CCn1c(SCC(=O)Nc2ccc3c(c2)n(C)c(=O)n3C)nnc1-c1ccncc1	12*	i	i	i	i	246%*	i	36%*	i	i	118%*
CC(OC(=O)C1CCN(S(=O)(=O)c2ccc(Cl)cc2)CC1)C(=O)NC1CCCCC1C (stereo unspecified)	i	i	i	i	i	x	x	x	x	x	x
CCCOc1ccc(C(=O)CCNC(Cc2c[nH]c3ccccc23)C(=O)O)cc1 (stereo unspecified)	i	i	i	i	i	x	x	x	x	x	x
O=C(O)Cc1sc(-c2ccccc2Cl)nc1-c1ccccc1	i	i	-6.2*	i	i	i	i	i	i	i	i
CC(C)c1cc(C(=O)N2CCCC(Nc3ccc(F)cc3)C2)nc(N)n1 (stereo unspecified)	i	i	-5.9*	i	i	i	i	i	i	i	i
CN1CCN(S(=O)(=O)c2ccc(NC(=O)c3cccc(S(=O)(=O)N4CCCC4)c3)cc2)CC1	i	i	-5.5*	i	i	i	i	i	i	i	i
C=CCn1c(=N)c(C#N)cc2c(=O)n3ccccc3nc21	i	i	-8.7*	i	i	-278%*	i	-44%*	38%*	i	i
Cc1ccccc1Cn1nnc(-c2ccc(F)cc2)n1	i	i	i	i	i	x	x	x	x	x	x
CN(C)S(=O)(=O)N1CCN(C(=O)c2ccccc2Cl)CC1	i	i	-5*	i	i	i	i	i	i	i	i
O=C(Nc1ccccc1F)N1CCC(NC(=O)C23CC4CC(CC(C4)C2)C3)CC1	i	i	i	i	i	x	x	x	x	x	x
N=C1c2ccccc2CN1c1ccc(N2CCOCC2)c(S(=O)(=O)Nc2ccc(Cl)cc2)c1	i	i	-7.4*	i	i	x	x	x	x	i	i	TRPC4 spec 2=36%*;TRPC4 spec=-13%*;HEK293 MPD ctr 2-1=i;HEK293 MPD ctr-1=i
COCC(=O)NC1CC2CCCC(C1)N2Cc1ccccc1 (stereo unspecified)	i	i	i	i	i	x	x	x	x	x	x
CCN(CC)c1ccc(N=C2C(=O)Nc3ccccc32)cc1	i	i	-7.5*	i	i	-261%*	i	-40%*	89%*	76%*	i
COC(=O)c1cc2ccsc2n1Cc1cc(=O)n2ccccc2n1	i	i	-5.8*	i	i	i	i	8.5%*	i	56%*	i
CCC(=O)N1CCN=C1SCc1cccc(C(F)(F)F)c1	i	i	i	i	i	x	x	x	x	x	x
Cc1ccc(S(=O)(=O)n2c(N)nc3ccccc32)cc1	i	i	-8.4*	i	i	x	x	x	x	64%*	i	TRPC4 spec 2=i;TRPC4 spec=i;HEK293 MPD ctr 2-1=38%*;HEK293 MPD ctr-1=i
COc1cccc(CNC(=O)Cn2ccc3cc(S(=O)(=O)N4CCCCCC4)ccc32)c1OC	i	i	i	i	i	x	x	x	x	x	x
CCOC(=O)C1CCCN(C(=O)c2ccc3nc(-c4cccc(OC)c4)oc3c2)C1 (stereo unspecified)	i	i	i	i	i	x	x	x	x	x	x
C/C(=N\NC(=O)COc1cc(C)cc(C)c1)c1cccc(NC(=O)C2CCC2)c1	i	i	i	i	i	x	x	x	x	x	x
O=Cc1ccc2ccc3cccnc3c2n1	i	i	-9.8*	i	i	-386%*	95%*	-60%*	68%*	78%*	i

Bioassay records: PubChem, Johns Hopkins Ion Channel Center
